In ChEMBL document CHEMBL1121875, “Retinoic acid analogues with ring modifications. Synthesis and pharmacological activity” (J Med Chem, 1981):

Tests used:
[1] = molecular target: T1, Ornithine decarboxylase (Mus musculus) (UniProt P00860); assay: (§1) Percent inhibition of TPA-induced ornithine decarboxylase activity; assay type: functional; design: concentration or dose not given beside the values; details: concentration not given here
T1 sequence (whole entry): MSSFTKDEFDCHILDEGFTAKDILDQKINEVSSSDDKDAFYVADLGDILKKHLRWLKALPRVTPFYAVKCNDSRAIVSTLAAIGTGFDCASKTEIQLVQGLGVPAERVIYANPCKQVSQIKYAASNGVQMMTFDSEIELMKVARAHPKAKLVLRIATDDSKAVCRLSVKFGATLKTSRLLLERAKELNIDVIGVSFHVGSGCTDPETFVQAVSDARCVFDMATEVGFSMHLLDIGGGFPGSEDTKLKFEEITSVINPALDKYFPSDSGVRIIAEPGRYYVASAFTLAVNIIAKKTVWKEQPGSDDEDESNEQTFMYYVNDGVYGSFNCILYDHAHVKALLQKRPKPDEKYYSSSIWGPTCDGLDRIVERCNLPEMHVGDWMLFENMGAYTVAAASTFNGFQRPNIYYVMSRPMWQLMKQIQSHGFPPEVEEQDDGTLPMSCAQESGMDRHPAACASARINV
In short: (§2)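 Mouse epidermal ODC was induced by topical TPA on the back skin, with each retinoid applied topically to the back at 1.7 or 17 nmol. Each treatment used 3–6 groups of 3–4 mice. Epidermal ODC activity was measured by a previously described method and reported as % inhibition versus TPA-only controls (mean ± SE).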

[2] = molecular target: T1, Ornithine decarboxylase (Mus musculus); assay: as §1; assay type: functional; details: tested as the 2H-labelled form; concentration not given here; in short: as §2

`CCOC(=O)/C=C(C)/C=C/C=C(C)/C=C/C1CC2CCC1C2` (stereo not drawn) was tested, and the inhibition [1] was 64%.
`CCOC(=O)c1ccc(/C=C(C)/C=C/C2=C(C)CCCC2(C)C)cc1` was tested, and the inhibition [1] was 80%.
`CCOC(=O)/C=C(C)/C=C/C=C(C)/C=C/C1=CC2CCC1C2` (stereo not drawn) was tested, and the inhibition [1] was 54%.
Work on `CC1=C(/C=C/C(C)=C/C=C/C(C)=C/C(=O)O)C(C)(C)CCC1` yielded an inhibition [2] of 90%, an inhibition [1] of 92% and an inhibition ([1]; tested as the 2H-labelled form) of 90%.
`CCOC(=O)/C=C(C)/C=C/C=C(C)/C=C/C1=C(C)C2(CCC1(C)C)CC2` was tested, and the inhibition [1] was 72%.
`CCOC(=O)\C=C(C)/C=C/C=C(C)/C=C/C12CC1(C)CCCC2(C)C` (stereo not drawn) showed an inhibition [1] of 45%.
For `CC1=C(/C=C/C(C)=C/C=C/C(C)=C\C(=O)O)C(C)(C)CCC1`, the inhibition [1] was 96%.
`CCOC(=O)c1ccc(/C=C(C)/C=C/C23CC2(C)CCCC3(C)C)cc1` (stereo not drawn) showed an inhibition [1] of 80%.
In the case of `CCOC(=O)\C=C(C)/C=C/C=C(C)/C=C/C1=C(C)C2(CCC1(C)C)CC2`, the inhibition [1] is reported as 67%.
`CCOC(=O)/C=C(C)/C=C/C=C(C)/C=C/C12CC1(C)CCCC2(C)C` (stereo not drawn) was tested, and the inhibition [1] was 70%.
Compound `CCOC(=O)c1ccc(/C=C(C)/C=C/C23OC2(C)CCCC3(C)C)cc1` (stereo not drawn) has an inhibition [1] of 80%.
